Published values gathered from unrelated publications.
Lines come from different studies, so protocols differ.
CDC7: Cell division cycle 7-related protein kinase (CDC7, Homo sapiens, UniProt O00311)
SIRT2: NAD-dependent protein deacetylase sirtuin-2 (SIRT2, Homo sapiens, UniProt Q8IXJ6)
RORC: Nuclear receptor ROR-gamma (RORC, Homo sapiens, UniProt P51449)
FES: Tyrosine-protein kinase Fes/Fps (FES, Homo sapiens, UniProt P07332)
AMY2: Pancreatic alpha-amylase (AMY2, Sus scrofa, UniProt P00690)
SLC22A8: Organic anion transporter 3 (SLC22A8, Homo sapiens, UniProt Q8TCC7)
Maoa: Amine oxidase [flavin-containing] A (Maoa, Rattus norvegicus, UniProt P21396)
polA: DNA polymerase I, thermostable (polA, Thermus aquaticus, UniProt P19821)

| SMILES | target | test | system | conditions | IC50 [nM] |
| --- | --- | --- | --- | --- | --- |
| CC(C)[C@H](N)c1nc2cc(-c3ccncc3F)sc2c(=O)[nH]1 | CDC7 | enzyme activity, inhibitor | – | – | 1.84 |
| CCCCCCCCNC(=S)NCCCC[C@H](NS(C)(=O)=O)C(=O)N[C@H](C)C(=O)N[C@@H](CCCNC(=N)N)C(N)=O | SIRT2 | enzyme activity, inhibitor | – | – | 400 |
| O=S(=O)(c1cccc(C(F)(F)F)c1)N1CCc2ccc(OCc3c(Cl)cccc3Cl)cc21 | RORC | ligand displacement, radioligand | – | – | 130 |
| CCn1ncc2c1-c1cnc(N)c(c1)O[C@H](C)c1cc(F)ccc1-c1nn(C)nc1C2 | FES | enzyme activity, inhibitor, radiometric | – | – | 258 |
| OC[C@@H]1[C@@H](O)[C@H](O)[C@@H](O)[C@@H]2O[C@H]12 | Beta-glucosidase (GBA2, Homo sapiens, UniProt Q9HCG7) | enzyme activity, inhibitor | – | pH 6, lysate | 1160 |
| CCNC(=O)[C@H](CCCNC(=N)CCl)NC(=O)c1ccccc1 | Protein-arginine deiminase type-3 (PADI3, Homo sapiens, UniProt Q9ULW8) | enzyme activity, inhibitor | – | – | 26000 |
| C=C(NC(=O)[C@H](CCCCNC(=S)NCCCCCCCCCCCC)NS(C)(=O)=O)C(=O)N[C@@H](CCCNC(=N)N)C(N)=O | SIRT2 | enzyme activity, inhibitor | – | – | 30 |
| CC(C)C[C@H](NC(=O)[C@H](Cc1ccccc1)NC(=O)[C@@H](N)Cc1ccc(O)cc1)C(=O)N[C@@H](Cc1ccccc1)C(=O)N[C@@H](CCCNC(=N)N)C(=O)N1CCC[C@H]1C(=O)N[C@@H](CCCNC(=N)N)C(=O)N[C@@H](CC(N)=O)C(N)=O | Neuromedin-U receptor 1 (Mus musculus, UniProt O55040) | ligand displacement, radioligand | – | – | 0.38 |
| O=C1Nc2ccc(Cl)cc2/C1=N/NS(=O)(=O)c1cc(Cl)cc(Cl)c1O | AMY2 | enzyme activity, inhibitor | – | – | 1100 |
| CCCCCCCCCCCCNC(=S)NCCCC[C@H](NC(=O)OCc1ccccc1)C(=O)N[C@@H](Cc1c[nH]c2ccccc12)C(=O)N[C@@H](CCCCNC(=N)N)C(N)=O | SIRT2 | enzyme activity, inhibitor | – | – | 210 |
| CC(C)[C@H](N)c1nc2cc(-c3ccnnc3)sc2c(=O)[nH]1 | CDC7 | enzyme activity, inhibitor | – | – | 3930 |
| O=C(O)C1=CC(=C(c2ccc(O)c(C(=O)O)c2)c2ccc(O)c(C(=O)O)c2)C=CC1=O | Flap endonuclease 1 (Homo sapiens, UniProt P39748) | enzyme activity, inhibitor | – | with preincubation | 540 |
| CC(C)(C)C(O)/C=C/c1ccc2c(c1)OCO2 (stereo not drawn) | SLC22A8 | transporter uptake, inhibitor | – | – | 27600 |
| O=C(NO)c1ccc(CN(c2cnccn2)c2cnccn2)cc1 | SIRT2 | enzyme activity, inhibitor, fluorescence | – | – | > 10000 |
| Cc1cnc(-c2ccc(-c3ccc(NC(=O)Nc4c(F)cc(F)cc4F)cc3F)c3c2C(=O)NC3)[nH]1 | Myosin-IIIb (MYO3B, Homo sapiens, UniProt Q8WXR4) | enzyme activity, inhibitor | – | – | 4.2 |
| O=S(=O)(c1ccccc1)N1CCc2ccc(OCc3c(F)cccc3Cl)cc21 | RORC | ligand displacement, radioligand | – | – | 800 |
| CN1c2ccccc2C(=NN=Cc2cc3ccc(Cl)cc3nc2Cl)CS1(=O)=O | Maoa | enzyme activity, inhibitor, fluorescence | – | – | 2030 |
| O=S(=O)(c1cccc(C(F)(F)F)c1)N1c2cc(OCc3c(F)cncc3Cl)ccc2CC1C(F)(F)F (stereo not drawn) | RORC | ligand displacement, radioligand | – | – | 290 |

| SMILES | target | test | system | conditions | IC50 [nM] |
| --- | --- | --- | --- | --- | --- |
| CC/C=C\C/C=C\C/C=C\C/C=C\C/C=C\CCCC(=O)O | polA | enzyme activity, inhibitor | – | – | > 100000 |
| CCCCC(=O)N(Cc1ccc(-c2ccccc2-c2nnn[nH]2)cc1)[C@H](C(=O)O)C(C)C | SLC22A8 | transporter uptake, inhibitor | – | – | 250 |
| CCCCCCCCCCCCCC(=O)NCCCC[C@H](NS(C)(=O)=O)C(=O)N[C@H](C)C(=O)N[C@@H](CCCNC(=N)N)C(N)=O | SIRT2 | enzyme activity, inhibitor | – | – | 740 |
| CC(Oc1ccc2c(c1)N(S(=O)(=O)c1cccc(C(F)(F)F)c1)CC2)c1c(F)cccc1Cl (stereo not drawn) | RORC | ligand displacement, radioligand | – | – | 350 |
| CC(=NN=C1CS(=O)(=O)N(C)c2ccccc21)c1ccc(Cl)s1 | Maoa | enzyme activity, inhibitor, fluorescence | – | – | 1520 |
| COc1cc(C=CC(=O)CC(c2ccc(N(C)C)cc2)n2ccnc2)ccc1O (stereo not drawn) | AMY2 | enzyme activity, inhibitor, absorbance | – | – | 10400 |
| COc1ccc2c(Oc3ccc4c(C(=O)Nc5ccccc5N)cccc4c3)ccnc2c1 | FES | enzyme activity, inhibitor | – | – | > 500 |
| CCCCCCCCCCCCCCCCCC(=O)Oc1ccc2ccc(=O)oc2c1 | polA | enzyme activity, inhibitor | – | – | > 200000 |
| COc1cc(Cl)ccc1COc1ccc2c(c1)N(S(=O)(=O)c1cccc(C(F)(F)F)c1)CC2 | RORC | ligand displacement, radioligand | – | – | 350 |
| O=C(O[C@H]1[C@@H]2C=CO[C@@H](O[C@@H]3O[C@H](CO)[C@@H](O)[C@H](O)[C@H]3O)[C@@H]2[C@@]2(CO)O[C@@H]12)c1ccc(O)cc1 | SLC22A8 | transporter uptake, inhibitor, radiometric | HEK293 | 10 min | 83000 |
| Cc1cccc(S(=O)(=O)N2CCc3ccc(OCc4c(F)cccc4Cl)cc32)c1 | RORC | ligand displacement, radioligand | – | – | 230 |
| O=C1Nc2ccc([N+](=O)[O-])cc2/C1=N/NS(=O)(=O)c1cc(Cl)cc(Cl)c1O | AMY2 | enzyme activity, inhibitor | – | – | 1300 |
| C=C(C)[C@@H]1CCC(C)=C[C@H]1c1c(O)cc(CCC)cc1O | Prostaglandin E synthase (PTGES, Homo sapiens, UniProt O14684) | enzyme activity, inhibitor | – | – | > 10000 |
| O=C(O)CNC(=O)C(=O)O | Hypoxia-inducible factor 1-alpha inhibitor (HIF1AN, Homo sapiens, UniProt Q9NWT6) | enzyme activity, inhibitor, mass spectrometry | – | – | < 1000 |
| O=S(=O)(c1cccc(C(F)(F)F)c1)N1CCc2ccc(OCc3c(F)cncc3Cl)cc21 | RORC | ligand displacement, radioligand | – | – | 230 |
| O=c1oc(Cl)c(Cl)c2ccccc12 | Chymotrypsinogen A (Bos taurus, UniProt P00766) | enzyme activity, inhibitor, fluorescence | – | – | 2800 |
| O=S(=O)(c1cccc(C(F)(F)F)c1)N1CCc2ccc(OCc3c(Cl)ccnc3Cl)cc21 | RORC | ligand displacement, radioligand | – | – | 78 |
| CN1CCN(c2ccnc(C(=O)N3CCC[C@H](C(=O)Nc4cccc(-c5ccc(C(N)=O)cc5)c4)C3)c2)CC1 | Histone lysine demethylase PHF8, PHD (PHF8, Homo sapiens, UniProt Q9UPP1) | cell-free assay, inhibitor, TR-FRET | – | – | > 100000 |
